From ChEMBL document CHEMBL1148523, “Synthesis and biological evaluation of novel pyridazinone-based alpha4 integrin receptor antagonists” (J Med Chem, 2006)
pIC50: −log10 of the molar value.

Key:
[1] = target: Integrin alpha-4/beta-1 (Homo sapiens, UniProt P05556+P13612); experiment: Inhibition of binding of alpha4beta1 integrin receptor expressed in human Ramos cells to immobilized VCAM1; assay type: cell-based
[2] = Half life in rat at 3 mg/kg, iv; assay type: ADME, organism-based; design: dose 3 mg/kg, route intravenous; details: in vivo
Outline: (§1)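 Rats were given 3 mg/kg iv or 30 mg/kg by oral gavage (oral vehicle 10% PEG 400 in PBS, pH 7.0-7.5). Heparinized blood was sampled after dosing and the plasma stored at -70 °C. Analysis was by LC-MS-MS with multiple reaction monitoring, using plasma calibration standards of 0.01-10 µM (LOQ 0.01 µM). For ester prodrugs, the parent acid was quantified. AUC was taken after oral dosing and t1/2 after iv dosing.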

[3] = Oral bioavailability in rat at 30 mg/kg, po and 3 mg/kg, iv; assay type: ADME, organism-based; details: in vivo; outline: as §1
[4] = AUC in rat at 30 mg/kg, po; assay type: ADME, organism-based; design: dose 30 mg/kg, route oral; details: plasma; outline: as §1
[5] = target: T1, Integrin alpha-4/beta-7 (Homo sapiens, UniProt P13612+P26010); experiment: Inhibition of binding of alpha-4-beta-7 integrin receptor expressed in human K562 cells to immobilized MAdCAM1; assay type: cell-based
T1 sequence (P13612 whole entry): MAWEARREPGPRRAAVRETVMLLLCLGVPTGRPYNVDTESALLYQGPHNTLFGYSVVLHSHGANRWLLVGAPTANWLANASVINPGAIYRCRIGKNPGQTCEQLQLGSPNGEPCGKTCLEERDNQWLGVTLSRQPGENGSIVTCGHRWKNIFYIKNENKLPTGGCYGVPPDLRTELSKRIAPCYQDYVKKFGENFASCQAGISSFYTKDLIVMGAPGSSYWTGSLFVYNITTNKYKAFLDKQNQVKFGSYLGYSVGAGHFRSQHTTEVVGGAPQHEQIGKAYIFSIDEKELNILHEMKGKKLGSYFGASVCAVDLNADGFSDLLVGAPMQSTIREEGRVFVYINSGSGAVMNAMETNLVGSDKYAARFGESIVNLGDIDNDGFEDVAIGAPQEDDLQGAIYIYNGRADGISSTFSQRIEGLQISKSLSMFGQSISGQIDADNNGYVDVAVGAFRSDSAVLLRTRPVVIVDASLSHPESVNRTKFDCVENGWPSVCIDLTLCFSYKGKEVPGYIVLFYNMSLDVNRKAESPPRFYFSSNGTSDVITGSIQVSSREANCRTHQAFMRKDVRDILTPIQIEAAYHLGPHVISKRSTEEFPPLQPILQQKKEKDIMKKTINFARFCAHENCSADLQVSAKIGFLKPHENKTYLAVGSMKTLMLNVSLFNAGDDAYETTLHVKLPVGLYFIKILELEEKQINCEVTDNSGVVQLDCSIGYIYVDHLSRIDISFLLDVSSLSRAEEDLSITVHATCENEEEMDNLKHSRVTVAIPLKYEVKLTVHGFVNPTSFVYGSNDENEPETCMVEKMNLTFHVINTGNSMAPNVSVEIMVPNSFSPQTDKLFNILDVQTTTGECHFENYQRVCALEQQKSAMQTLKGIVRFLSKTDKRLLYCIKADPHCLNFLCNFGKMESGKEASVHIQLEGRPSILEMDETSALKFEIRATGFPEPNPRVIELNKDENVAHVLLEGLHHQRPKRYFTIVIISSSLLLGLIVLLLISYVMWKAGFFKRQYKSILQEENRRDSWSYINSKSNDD
T1 sequence (P26010 whole entry): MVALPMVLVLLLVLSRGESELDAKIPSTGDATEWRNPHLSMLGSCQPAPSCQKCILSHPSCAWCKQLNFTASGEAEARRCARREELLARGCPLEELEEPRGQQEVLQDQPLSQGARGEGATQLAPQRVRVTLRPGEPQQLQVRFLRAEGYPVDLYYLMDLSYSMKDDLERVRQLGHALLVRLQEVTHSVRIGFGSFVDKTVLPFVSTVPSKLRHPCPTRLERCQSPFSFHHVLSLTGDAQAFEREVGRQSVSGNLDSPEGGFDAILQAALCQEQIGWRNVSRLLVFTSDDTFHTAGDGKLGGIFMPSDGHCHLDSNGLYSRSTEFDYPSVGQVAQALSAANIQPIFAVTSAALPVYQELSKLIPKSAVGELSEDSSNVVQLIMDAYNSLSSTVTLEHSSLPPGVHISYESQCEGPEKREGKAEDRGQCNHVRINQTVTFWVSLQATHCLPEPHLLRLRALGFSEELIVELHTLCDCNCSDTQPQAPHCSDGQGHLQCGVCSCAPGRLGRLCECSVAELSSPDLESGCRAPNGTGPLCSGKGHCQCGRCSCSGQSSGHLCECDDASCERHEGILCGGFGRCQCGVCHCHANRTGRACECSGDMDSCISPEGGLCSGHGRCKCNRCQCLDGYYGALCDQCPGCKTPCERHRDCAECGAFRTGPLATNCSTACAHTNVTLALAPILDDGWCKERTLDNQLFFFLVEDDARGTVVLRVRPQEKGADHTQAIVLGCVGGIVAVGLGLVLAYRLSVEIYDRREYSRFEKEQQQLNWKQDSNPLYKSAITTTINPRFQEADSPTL

[6] = Volume of distribution in rat at 3 mg/kg, iv; assay type: ADME, organism-based; design: dose 3 mg/kg, route intravenous; details: in vivo, read-out: Vdss; outline: as §1
[7] = Clearance in rat at 3 mg/kg, iv; assay type: ADME, organism-based; design: dose 3 mg/kg, route intravenous; details: in vivo; outline: as §1
[8] = Inhibition of adhesion of human HL60 cell to TNF-alpha-stimulated HUVEC cells mediated by ELAM1; assay type: functional, cell-based
[9] = Inhibition of adhesion of human Ramos cell to TNF-alpha-stimulated HUVEC cells mediated by VCAM1; assay type: functional, cell-based
[10] = Inhibition of adhesion of human U937 cell to LPS-stimulated HUVEC cells mediated by ICAM1/VCAM1; assay type: functional, cell-based
[11] = tested on: Mus musculus; experiment: Inhibition of DSS-induced colitis in mouse at 60 mg/kg, po after 7 days; assay type: functional; details: 168 h
Outline: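 Female Balb/c mice, 11-14 weeks old (n = 10/group), drank 5% DSS in tap water ad libitum for 7 days, freshly changed daily. Oral gavage at 60 mg/kg in 10% PEG 400 in D5W, or vehicle alone, began on the day of induction and continued twice daily for 7 days. Colons were then dissected. The macroscopic score combined colon shrinkage, stool consistency and colon damage.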

Sequence of Integrin alpha-4/beta-1 (P05556 whole entry, one chain of several): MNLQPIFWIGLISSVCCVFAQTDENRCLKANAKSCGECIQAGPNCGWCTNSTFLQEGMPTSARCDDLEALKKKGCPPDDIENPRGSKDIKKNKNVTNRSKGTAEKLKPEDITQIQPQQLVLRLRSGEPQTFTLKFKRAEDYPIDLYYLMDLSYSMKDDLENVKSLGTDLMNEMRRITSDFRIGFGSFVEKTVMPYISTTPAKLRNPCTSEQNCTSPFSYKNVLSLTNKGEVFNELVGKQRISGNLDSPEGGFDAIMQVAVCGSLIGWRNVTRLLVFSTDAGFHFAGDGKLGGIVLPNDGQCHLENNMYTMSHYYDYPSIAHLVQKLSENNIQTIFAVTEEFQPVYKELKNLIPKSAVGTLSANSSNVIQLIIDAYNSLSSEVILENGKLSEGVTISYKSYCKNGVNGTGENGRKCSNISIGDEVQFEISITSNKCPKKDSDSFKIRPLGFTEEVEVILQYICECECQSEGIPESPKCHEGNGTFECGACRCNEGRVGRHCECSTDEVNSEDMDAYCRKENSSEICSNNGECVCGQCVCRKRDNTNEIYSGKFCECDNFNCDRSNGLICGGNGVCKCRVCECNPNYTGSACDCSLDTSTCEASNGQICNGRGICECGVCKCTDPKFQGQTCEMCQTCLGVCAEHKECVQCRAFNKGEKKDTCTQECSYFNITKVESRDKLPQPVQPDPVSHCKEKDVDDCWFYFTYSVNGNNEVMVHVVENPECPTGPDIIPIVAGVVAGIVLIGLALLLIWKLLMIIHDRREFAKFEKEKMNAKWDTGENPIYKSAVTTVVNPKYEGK

| SMILES | pIC50 [1] | half-life [2] [min] | bioavailability [3] [%] | AUC [4] [µM·h] | pIC50 [5] | other results |
| --- | --- | --- | --- | --- | --- | --- |
| CCCN(C(=O)N[C@@H](Cc1ccc(-c2c(OC)cnn(C)c2=O)cc1)C(=O)O)c1ccccc1 | < 5.30 | – | – | – | – | – |
| COc1cnn(C)c(=O)c1-c1ccc(C[C@H](NC(=O)N(C)CC(C)C)C(=O)OCCO)cc1 | – | 24 | 14 | 47 | – | – |
| COC(=O)N[C@@H](Cc1ccc(-c2c(OC)cnn(C)c2=O)cc1)C(=O)O | < 5.30 | – | – | – | – | – |
| COc1cnn(C)c(=O)c1-c1ccc(C[C@H](NC(=O)N(C)CC(C)C)C(=O)O)cc1 | 5.74 | 54 | 3 | 5.2 | – | Vd [6]: 0.19 L/kg; clearance [7]: 7.8 mL/min/kg |
| COc1cnn(C)c(=O)c1-c1ccc(C[C@H](NC(=O)OC(C)(C)C)C(=O)O)cc1 | < 5.30 | – | – | – | – | – |
| COc1cnn(Cc2ccccc2)c(=O)c1-c1ccc(C[C@H](NC(=O)c2c(Cl)cccc2Cl)C(=O)O)cc1 | – | – | – | – | 7.00 | – |
| COc1cnn(CCO)c(=O)c1-c1ccc(C[C@H](NC(=O)OC(C)(C)C)C(=O)O)cc1 | < 5.30 | 12 | 1 | 1.6 | 6.96 | Vd [6]: 0.11 L/kg; clearance [7]: 6 mL/min/kg |
| COc1cnn(C)c(=O)c1-c1ccc(C[C@H](NC(=O)N(C)C)C(=O)O)cc1 | < 5.30 | – | – | – | 5.82 | – |
| COc1cnn(CCO)c(=O)c1-c1ccc(C[C@H](NC(=O)OC(C)(C)C)C(=O)OCCO)cc1 | – | 66 | 31 | 51 | – | inhibition in vivo at 60 mg/kg [11]: 54% |

Second part, led by results:

| pIC50 [1] | half-life [2] [min] | bioavailability [3] [%] | AUC [4] [µM·h] | pIC50 [5] | SMILES | other results |
| --- | --- | --- | --- | --- | --- | --- |
| 7.18 | – | – | – | – | Cn1ncc(OCCN2CCOCC2)c(-c2ccc(C[C@H](NC(=O)c3c(Cl)cccc3Cl)C(=O)O)cc2)c1=O | – |
| – | 60 | 7 | 3.3 | – | COc1cnn(C)c(=O)c1-c1ccc(C[C@H](NC(=O)c2c(Cl)cccc2Cl)C(=O)OCCO)cc1 | – |
| 6.96 | – | – | – | – | Cn1ncc(N2CCCC2)c(-c2ccc(C[C@H](NC(=O)c3c(Cl)cccc3Cl)C(=O)O)cc2)c1=O | – |
| 6.55 | – | – | – | 8.10 | Cn1ncc(OC(F)F)c(-c2ccc(C[C@H](NC(=O)c3c(Cl)cccc3Cl)C(=O)O)cc2)c1=O | – |
| – | 12 | 1 | 0.5 | – | COc1cnn(C)c(=O)c1-c1ccc(C[C@H](NC(=O)c2c(Cl)cccc2Cl)C(=O)O)cc1 | pIC50 [8]: > 8.30; pIC50 [9]: 7.37; pIC50 [10]: 7.85; Vd [6]: 0.4 L/kg; clearance [7]: 22 mL/min/kg |
| 6.82 | – | – | – | – | Cn1ncc(OC2CCCCC2)c(-c2ccc(C[C@H](NC(=O)c3c(Cl)cccc3Cl)C(=O)O)cc2)c1=O | – |
| < 5.30 | – | – | – | 6.48 | COc1cnn(C2CCCCC2)c(=O)c1-c1ccc(C[C@H](NC(=O)c2c(Cl)cccc2Cl)C(=O)O)cc1 | – |
| – | 42 | 8 | 1.7 | – | COC(=O)[C@H](Cc1ccc(-c2c(OC)cnn(C)c2=O)cc1)NC(=O)c1c(Cl)cccc1Cl | – |
| 6.77 | – | – | – | 8.70 | CCOc1cnn(C)c(=O)c1-c1ccc(C[C@H](NC(=O)c2c(Cl)cccc2Cl)C(=O)O)cc1 | – |
| – | – | 4 | 2.3 | – | CCOC(=O)[C@H](Cc1ccc(-c2c(OC)cnn(C)c2=O)cc1)NC(=O)c1c(Cl)cccc1Cl | – |
| 6.89 | – | – | – | – | COc1cnn(CCO)c(=O)c1-c1ccc(C[C@H](NC(=O)c2c(Cl)cccc2Cl)C(=O)O)cc1 | – |
| – | – | – | – | 7.31 | Cn1ncc(O)c(-c2ccc(C[C@H](NC(=O)c3c(Cl)cccc3Cl)C(=O)O)cc2)c1=O | – |
| 6.00 | – | – | – | – | COc1cnnc(O)c1-c1ccc(C[C@H](NC(=O)c2c(Cl)cccc2Cl)C(=O)O)cc1 | – |
